ChEMBL document CHEMBL1138547, “Synthesis, biological evaluation and 2D-QSAR analysis of benzoxazoles as antimicrobial agents” (2009)
≈ marks a conversion by molar mass, not a printed value.

Assays:
Assay type in all cases: functional
Candida albicans [1] = assay: Antimicrobial activity against multidrug-resistant Candida albicans isolates after 24 to 48 hrs
How it was run: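 Yeast broth microdilution following CLSI M27-A, with Sabouraud dextrose medium noted for antifungal assays. Fresh cultures at McFarland 0.5 (10^6 cfu/ml) were diluted to 10^4 cfu/ml and inoculated into twofold compound dilutions. Trays were incubated at 35 °C in a humid chamber and read at 48 h, in triplicate. MIC was the lowest concentration giving complete macroscopic growth inhibition.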

Klebsiella pneumoniae [2] = assay: Antimicrobial activity against multidrug-resistant Klebsiella pneumoniae after 24 hrs
How it was run: (§1)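 Twofold serial broth dilution in Mueller-Hinton broth. MHB was used both to dilute the bacterial suspension and for the twofold compound dilutions, giving 10^3 cfu/ml bacteria per well after inoculation. Solvent, medium and organism-only wells served as controls. Each organism was run in triplicate.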

Pseudomonas aeruginosa = assay: Antimicrobial activity against Pseudomonas aeruginosa ATCC […] after 24 hrs
How it was run: (§2)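 MIC by twofold serial dilution in Mueller-Hinton broth (MHB); MHB also used to dilute the bacterial suspension. Wells held 10^3 cfu/ml bacteria after inoculation. Controls: 80% DMSO, 20% EtOH, methanol, DMSO, PBS, organism alone and medium alone. Triplicate in each run. MIC taken as the lowest concentration completely inhibiting macroscopic growth.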

Escherichia coli [3] = assay: Antimicrobial activity against multidrug-resistant Escherichia coli after 24 hrs; how it was run: as §1
Bacillus subtilis [4] = assay: Antimicrobial activity against Bacillus subtilis ATCC 6633 after 24 hrs; conditions: for MIC: Bacillus subtilis, ATCC 6633, 24 h; how it was run: as §2
Candida albicans [5] = assay: Antimicrobial activity against Candida albicans ATCC 10231 after 24 to 48 hrs
How it was run: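 Twofold serial dilution following CLSI M27-A. Yeast suspension made at 10^4 cfu/ml by diluting a fresh culture at McFarland 0.5 (10^6 cfu/ml). Inoculated into the diluted compound, incubated at 35 °C in a humid chamber, read after 48 h. Triplicate in each run. MIC is the lowest concentration completely inhibiting macroscopic growth.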

Escherichia coli [6] = assay: Antimicrobial activity against Escherichia coli ATCC 25922 after 24 hrs; conditions: ATCC 25922, 24 h; how it was run: as §2
Staphylococcus aureus [7] = assay: Antimicrobial activity against multidrug-resistant Staphylococcus aureus after 24 hrs; how it was run: as §1
Klebsiella pneumoniae [8] = assay: Antimicrobial activity against Klebsiella pneumoniae RSHM 574 after 24 hrs; conditions: RSHM 574, 24 h; how it was run: as §2
Bacillus subtilis [9] = assay: Antimicrobial activity against ceftriazone-resistant Bacillus subtilis after 24 hrs; how it was run: as §1
Staphylococcus aureus [10] = assay: Antimicrobial activity against Staphylococcus aureus ATCC 25923 after 24 hrs; conditions: ATCC 25923, 24 h; how it was run: as §1

SMILES | MIC (Candida albicans [1]) [µg/mL] | MIC (Klebsiella pneumoniae [2]) [µg/mL] | MIC (Pseudomonas aeruginosa) [µg/mL] | MIC (Escherichia coli [3]) [µg/mL] | log(1/C) (Bacillus subtilis [4]) | MIC (Bacillus subtilis [4]) [µg/mL] | MIC (Candida albicans [5]) [µg/mL] | MIC (Escherichia coli [6]) [µg/mL] | MIC (Staphylococcus aureus [7]) [µg/mL] | MIC (Klebsiella pneumoniae [8]) [µg/mL] | MIC (Bacillus subtilis [9]) [µg/mL] | MIC (Staphylococcus aureus [10]) [µg/mL]
CCc1ccc(-c2nc3cc(N)ccc3o2)cc1 | 50 (≈ 210 µM) | 100 (≈ 420 µM) | 50 (≈ 210 µM) | 100 (≈ 420 µM) | 4.28 | 12.5 (≈ 52.5 µM) | 50 (≈ 210 µM) | 50 (≈ 210 µM) | 100 (≈ 420 µM) | 50 (≈ 210 µM) | 50 (≈ 210 µM) | 25 (≈ 105 µM)
O=[N+]([O-])c1ccc2nc(Cc3ccc(Cl)cc3)oc2c1 | 50 (≈ 173 µM) | 100 (≈ 346 µM) | 25 (≈ 86.6 µM) | 100 (≈ 346 µM) | 4.364 | 12.5 (≈ 43.3 µM) | 100 (≈ 346 µM) | 50 (≈ 173 µM) | 100 (≈ 346 µM) | 50 (≈ 173 µM) | 25 (≈ 86.6 µM) | 200 (≈ 693 µM)
Nc1ccc2nc(Cc3ccc(Cl)cc3)oc2c1 | 50 (≈ 193 µM) | 100 (≈ 387 µM) | 25 (≈ 96.6 µM) | 100 (≈ 387 µM) | 4.32 | 12.5 (≈ 48.3 µM) | 50 (≈ 193 µM) | 50 (≈ 193 µM) | 100 (≈ 387 µM) | 50 (≈ 193 µM) | 25 (≈ 96.6 µM) | 100 (≈ 387 µM)
O=[N+]([O-])c1ccc2nc(Cc3ccc(Br)cc3)oc2c1 | 100 (≈ 300 µM) | 100 (≈ 300 µM) | 25 (≈ 75 µM) | 100 (≈ 300 µM) | 4.125 | 25 (≈ 75 µM) | 50 (≈ 150 µM) | 50 (≈ 150 µM) | 100 (≈ 300 µM) | 50 (≈ 150 µM) | 25 (≈ 75 µM) | 100 (≈ 300 µM)
CC(C)(C)c1ccc(-c2nc3ccc(N)cc3o2)cc1 | 50 (≈ 188 µM) | 100 (≈ 375 µM) | 25 (≈ 93.9 µM) | 100 (≈ 375 µM) | 4.027 | 25 (≈ 93.9 µM) | 50 (≈ 188 µM) | 50 (≈ 188 µM) | 100 (≈ 375 µM) | 50 (≈ 188 µM) | 25 (≈ 93.9 µM) | 100 (≈ 375 µM)
O=[N+]([O-])c1ccc2oc(Cc3ccc(F)cc3)nc2c1 | 50 (≈ 184 µM) | 100 (≈ 367 µM) | 25 (≈ 91.8 µM) | 50 (≈ 184 µM) | 4.338 | 12.5 (≈ 45.9 µM) | 100 (≈ 367 µM) | 50 (≈ 184 µM) | 100 (≈ 367 µM) | 50 (≈ 184 µM) | 50 (≈ 184 µM) | 100 (≈ 367 µM)
O=[N+]([O-])c1ccc2nc(-c3ccccc3)oc2c1 | 50 (≈ 208 µM) | 100 (≈ 416 µM) | 50 (≈ 208 µM) | 25 (≈ 104 µM) | 3.983 | 25 (≈ 104 µM) | 100 (≈ 416 µM) | 50 (≈ 208 µM) | 100 (≈ 416 µM) | 50 (≈ 208 µM) | 25 (≈ 104 µM) | 200 (≈ 833 µM)
Nc1ccc2nc(-c3ccc(Br)cc3)oc2c1 | 50 (≈ 173 µM) | 100 (≈ 346 µM) | 50 (≈ 173 µM) | 50 (≈ 173 µM) | 4.063 | 25 (≈ 86.5 µM) | 100 (≈ 346 µM) | 50 (≈ 173 µM) | 100 (≈ 346 µM) | 50 (≈ 173 µM) | 25 (≈ 86.5 µM) | 100 (≈ 346 µM)
CC(C)(C)c1ccc(-c2nc3ccc([N+](=O)[O-])cc3o2)cc1 | 100 (≈ 337 µM) | 100 (≈ 337 µM) | 50 (≈ 169 µM) | 100 (≈ 337 µM) | 3.773 | 50 (≈ 169 µM) | 50 (≈ 169 µM) | 50 (≈ 169 µM) | 100 (≈ 337 µM) | 50 (≈ 169 µM) | 100 (≈ 337 µM) | 100 (≈ 337 µM)
Nc1ccc2oc(-c3ccc(F)cc3)nc2c1 | 50 (≈ 219 µM) | 100 (≈ 438 µM) | 50 (≈ 219 µM) | 100 (≈ 438 µM) | 3.96 | 25 (≈ 110 µM) | 50 (≈ 219 µM) | 50 (≈ 219 µM) | 100 (≈ 438 µM) | 50 (≈ 219 µM) | 50 (≈ 219 µM) | 50 (≈ 219 µM)
